Source: ChEMBL document CHEMBL1147094, “Novel in vivo model for the study of human immunodeficiency virus type 1 transcription inhibitors: evaluation of new 6-desfluoroquinolone derivatives” (Antimicrob Agents Chemother, 2007)
In brackets after ≈: the same amount, converted by molar mass. Activity calls are given as the source filed them. No cut-off for these calls is given here.

Assays:
[1] = system: Human immunodeficiency virus 1; experiment: Antiviral activity against human TNF alpha-stimulated HIV1 expression in latently HIV1 infected OM10.1 cells assessed as inhibition of viral p24 production; assay type: functional, organism-based
[2] = system: Human immunodeficiency virus 1; experiment: Antiviral activity against HIV1 BaL acutely infected human M/M cells; assay type: functional, organism-based; settings: Human immunodeficiency virus 1, BaL
[3] = system: Human immunodeficiency virus 1; experiment: Antiviral activity against human TNF-alpha stimulated HIV1 expression in latently HIV1 infected U1 cells assessed as decrease in mRNA production; assay type: functional, organism-based
[4] = system: Human immunodeficiency virus 1; experiment: Antiviral activity against latently HIV1 infected OM10.1 cells assessed as inhibition of viral p24 antigen production; assay type: functional, organism-based
[5] = system: Human immunodeficiency virus 1; experiment: Antiviral activity against human PMA stimulated HIV1 expression in latently HIV1 infected U1 cells assessed as decrease in mRNA production; assay type: functional, organism-based
[6] = system: Human immunodeficiency virus 1; experiment: Antiviral activity against latently HIV1 infected U1 cells assessed as inhibition of viral p24 antigen production; assay type: functional, organism-based
[7] = system: Human immunodeficiency virus 1; experiment: Antiviral activity against human TNF-alpha stimulated HIV1 expression in latently HIV1 infected OM10.1 cells assessed as inhibition of viral mRNA production; assay type: functional, organism-based
[8] = system: Human immunodeficiency virus 1; experiment: Inhibition of viral reactivation in SCID mouse inoculated with HIV1 infected OM10.1 cells at 50 mg/kg, ip for 3 days prior to hTNF alpha administration assessed as viral loads after 18 hrs; assay type: functional, organism-based; parameters: dose 50 mg/kg
[9] = system: Human immunodeficiency virus 1; experiment: Antiviral activity against HIV1 BaL chronically infected human M/M cells; assay type: functional, organism-based; settings: Human immunodeficiency virus 1, BaL
[10] = Cytotoxicity against latently HIV1 infected OM10.1 cells by MTT method; assay type: cell-based; settings: human, OM10.1 cells latently infected with HIV-1
In short: (§1)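 OM-10.1 cells at 500,000 cells/ml were exposed to compound for 2 h, then stimulated with 1 ng/ml hTNF-α or 0.02 µM PMA for 2 days at 37°C. Viability was read by MTT staining. The selectivity index is CC50 from MTT divided by EC50 from p24 ELISA run in the same cultures.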

[11] = Selectivity index, CC50 for OM10.1 cells to EC50 for HIV1 infected OM10.1 cells; assay type: functional; in short: as §1
[12] = system: Human immunodeficiency virus 1; experiment: Antiviral activity against human PMA-stimulated HIV1 expression in latently HIV1 infected U1 cells assessed as inhibition of viral p24 production; assay type: functional, organism-based
[13] = system: Human immunodeficiency virus 1; experiment: Antiviral activity against human PMA-stimulated HIV1 expression in latently HIV1 infected OM10.1 cells assessed as inhibition of viral p24 production; assay type: functional, organism-based
[14] = system: Human immunodeficiency virus 1; experiment: Antiviral activity against PMA stimulated HIV1 expression in latently HIV1 infected OM10.1 cells assessed as inhibition of viral mRNA production; assay type: functional, organism-based
[15] = system: Human immunodeficiency virus 1; experiment: Antiviral activity against human TNF alpha-stimulated HIV1 expression in latently HIV1 infected U1 cells assessed as inhibition of viral p24 production; assay type: functional, organism-based

Row | EC50 [1] [mg/L] | EC50 [2] [mg/L] | EC90 [2] [mg/L] | IC50 [7] [mg/L] | EC50 [9] [mg/L] | EC90 [9] [mg/L] | EC50 [13] [mg/L] | IC50 [14] [mg/L] | Structure (SMILES) | Activity [3] | Activity [4] | Activity [5] | Activity [6] | Activity [8] | CC50 [10] [mg/L] | Ratio CC50/EC50 [11] | Activity [12] | Activity [15]
1 | 0.054 (≈ 0.125 µM) | 0.05 (≈ 0.116 µM) | 1 (≈ 2.32 µM) | 0.067 (≈ 0.155 µM) | 0.05 (≈ 0.116 µM) | 1 (≈ 2.32 µM) | 0.039 (≈ 0.0904 µM) | 0.032 (≈ 0.0742 µM) | Cn1cc(C(=O)O)c(=O)c2ccc(N3CCN(c4cccc(C(F)(F)F)c4)CC3)cc21 | Dose-dependent effect | Dose-dependent effect | Dose-dependent effect | Dose-dependent effect | Active | 5 (≈ 11.6 µM) | 125 | Dose-dependent effect | Dose-dependent effect
2 | 0.045 (≈ 0.107 µM) | 0.025 (≈ 0.0595 µM) | 0.2 (≈ 0.476 µM) | 0.06 (≈ 0.143 µM) | 0.011 (≈ 0.0262 µM) | 0.16 (≈ 0.381 µM) | 0.04 (≈ 0.0951 µM) | 0.04 (≈ 0.0951 µM) | Cn1cc(C(=O)O)c(=O)c2ccc(N3CCN(c4nc5ccccc5s4)CC3)cc21 | Dose-dependent effect | Dose-dependent effect | Dose-dependent effect | Dose-dependent effect | Active | 5 (≈ 11.9 µM) | 125 | Dose-dependent effect | Dose-dependent effect
